Source: PubChem BioAssay
VLA-4 inh – inhibition in human VLA-4 binding assay, primary screen, VLA-4 allosteric modulator project, MLPCN library, flow cytometry, VLA-4 expressing cells. Integrin alpha-4 (Homo sapiens), P13612. ligand binding flow cytometry. inhibition, % (about 7 µM as worked out from the volumes in the protocol). actives 0.2% (n = 330,000); in the data active means inhibition above about 50%
TAAR1 ag – human TAAR1 agonists, primary screen, Fluo-8 calcium fluorescence, CHO RD-HGA16 cells; vehicle wells 0%, saturating PEA agonist 100%; activation, % at 3 µM; actives 0.99% (n = 360,000);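 active means activation above the mean activation of all test compounds in the run plus 3 SD, cut at about 38% in these data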
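System: CHO RD-HGA16 cells carrying human TAAR1 plus Gα16; Incubation: 17-24 h seeding, 75 min 37 °C dye, 30 min RT; Measured by: Fluo-8 fluorescence, 5 s baseline then 140 s kinetic read; Control set: DMSO and PEA EC100; Replication: single well for each compound.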
Rce1 inh – yeast Rce1p protease inhibitors, primary screen, biochemical, fluorescence, cell-free homogeneous. yeast membranes, quenched prenylated peptide cleavage fluorescence. calls only. actives 0.27% (n = 290,000). AID 2563, 2010;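 active means fall in fluorescence gain of 50% or more versus controls, with final raw signal at or below 3038400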
TAAR1 antag – human TAAR1 antagonists, primary screen, Fluo-8 calcium fluorescence, CHO RD-HGA16 cells; antagonist; actives 1.5% (n = 360,000); AID 624466, 2012; inhibition, % at 3 µM; Trace amine-associated receptor 1 (Homo sapiens), Q96RJ0;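 active means inhibition above a per-plate cutoff, the mean inhibition of test compounds on that plate plus 3 SD, cut at about 49% in these data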
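Test system: hTAAR1-expressing CHO RD-HGA16 cells, Gα16-coupled; Probe or stimulus: EC80 β-phenethylamine stimulus; Compound dosing: single nominal final test compound concentration of 3 µM; Timing: 140 s kinetic read after compound, 140 s after agonist; Signal: Fluo-8 calcium-sensitive fluorescence; Measure: % inhibition of agonist calcium response; Controls: DMSO and EC80 PEA controls.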
Platelet DG rel – inhibitors of platelet dense granule secretion, primary screen, cell-based, MLPCN, human platelets; human platelet-rich plasma, SFLLRN dense granule ATP release, luminescence; inhibition, %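 (compounds screened at 7.5 µM in platelet-rich plasma)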; actives 0.22% (n = 300,000); AID 1663, 2009;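 active means mean replicate score, as percent of positive control, at or above 50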
TAAR1 ag confirm – human TAAR1 agonists, retest of hits, confirmation, Fluo-8 calcium fluorescence, CHO RD-HGA16 cells; shares compounds with TAAR1 ag; activation, % at 3 µM; actives 82% (n = 2,400); scaled: DMSO 0%, maximal phenethylamine 100%;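 active means activation above a cutoff set at the run's mean compound activation plus 3 SD, cut at about 39% in these data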
Ga16 nonsel ag – nonselective calcium mobilization agonists, CHO-Ga16 cells, counter-screen for hTAAR1 agonist project, cell-based, fluorescence, CHO-Ga16 parental line; shares compounds with TAAR1 ag; Fluo-8 calcium fluorescence; normalized to maximal ATP response, DMSO zero; activation, % at 3 µM; actives 50% (n = 2,400);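 active means activation above the run cutoff, the mean activation over all tested wells plus 3 SD, cut at about 12% in these data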
TAAR1 desens – TAAR1 desensitization by agonist hits, confirmation, counter-screen for TAAR1 agonist project, cell-based, fluorescence, tachyphylaxis; shares compounds with TAAR1 ag; CHO RD-HGA16 hTAAR1, Fluo-8 calcium, beta-PEA response inhibition; inhibition, % at 3 µM; actives 46% (n = 2,400);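 active means inhibition above the run cutoff, the mean inhibition of all test compounds plus 3 SD, cut at about 49% in these data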;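 further: beta-PEA stimulus applied at its EC80; loss of beta-PEA calcium signal after compound pretreatment read as receptor desensitization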
Ga16 nonsel ant – inhibition of ATP-evoked calcium response in CHO-Ga16 cells, counter-screen for TAAR1 agonist project, cell-based, fluorescence; inhibition, % at 3 µM; CHO-Ga16 ATP-induced calcium, Fluo-8 fluorescence; shares compounds with TAAR1 ag; AID 651952, 2012; actives 39% (n = 2,400);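 active means inhibition above the plate's mean compound inhibition plus 3 SD, computed per plate, cut at about 22% in these data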
A number is an active result; – = inactive; · = not tested or not shown; + = active, no number. The list is not random: actives were taken first. Their share in the collection is about 2.6%.

SMILES	VLA-4 inh	TAAR1 ag	Rce1 inh	TAAR1 antag	Platelet DG rel	TAAR1 ag confirm	Ga16 nonsel ag	TAAR1 desens	Ga16 nonsel ant
O=C(NCc1ccccc1)NS(=O)(=O)c1ccccc1Cl	–	–	–	–	–	·	·	·	·
Cc1cc(C(=O)N/N=C/c2cccc(OC(=O)c3cccc(Br)c3)c2)n[nH]1	–	–	–	–	·	·	·	·	·
FC(F)C(F)(F)Oc1cccc(Nc2nccn3c(-c4cccc5ccccc45)cnc23)c1	·	–	·	–	·	·	·	·	·
c1ccc(C(NCCNC(c2ccccc2)c2ccccc2)c2ccccc2)cc1	–	–	–	–	–	·	·	·	·
COc1ccc2[nH]c(=O)c(C(c3nnnn3CC3CCCO3)N3CCc4ccccc4C3)cc2c1 (stereo not drawn)	–	61	–	–	–	55	–	–	–
CCOC(=O)c1sc2nc(N3CCOCC3)c3c(c2c1N)CCCC3	–	–	–	–	–	·	·	·	·
CCc1cccc(CC)c1N1C(=O)COCC1=O	·	–	·	–	·	·	·	·	·
CSc1ccccc1NC(=O)Nc1ccccc1Cl	–	–	–	–	–	·	·	·	·
CC1=CC(C)(C)N(C(=O)c2ccccc2)c2ccc(C)cc21	·	65	–	52	–	71	42	69	52
Cc1cc(C)c(O)c(NC(=S)NC(=O)Cc2ccccc2)c1	–	95	–	72	–	85	48	54	37
CCN1/C(=C/c2ccc3cc(C)ccc3[n+]2CC)Sc2cc(C)c(C)cc21	·	–	·	–	·	·	·	·	·
COc1ccc(C(=O)N2CCCC2(C)C(=O)NCC(C)C)cc1C(F)(F)F (stereo not drawn)	·	–	·	–	·	·	·	·	·
CC(C(=O)N1CCc2ccccc2C1)N1C(=O)c2ccccc2C1=O (stereo not drawn)	–	–	–	–	–	·	·	·	·
COc1ccc(CN2CCN(C(=O)c3ccc(CNS(=O)(=O)c4ccc(C)cc4)cc3)CC2)c(OC)c1OC	–	–	–	–	–	·	·	·	·
Cc1ccc([C@@H]2C[C@H]3[C@@H](CN2S(=O)(=O)c2ccc(C)cc2)C(=O)C[C@@H](c2ccc(C)cc2)N3S(=O)(=O)c2ccc(Cl)cc2)cc1	·	–	·	–	·	·	·	·	·
C#CC1(O)CCC2C3CCC4=Cc5oncc5CC4(C)C3CCC21C (stereo not drawn)	·	51	·	65	·	62	31	70	35
Cc1ccc(C(C)(C)NC(=O)C2CCC(=O)N(CC3CCCCC3)C2)cc1 (stereo not drawn)	–	–	–	–	–	·	·	·	·
Cn1c(=O)c2c(ncn2CC(=O)N/N=C/C=C/c2ccccc2[N+](=O)[O-])n(C)c1=O	–	·	–	·	–	·	·	·	·
O=C(CNC(=O)c1cccc(Cl)c1)N/N=C/C=C/c1ccccc1	–	46	–	–	–	77	15	67	–
Cc1ccc(O)c(C(=O)CC(=O)c2cccc(F)c2)c1	–	54	–	–	–	–	19	–	22
Cn1c2ccccc2c(=O)c2ccc(NCCc3cccs3)cc21	–	49	·	63	·	55	–	51	32
COC(=O)[C@H](CC(C)C)NC(=O)CC[C@H]1O[C@@H](n2cc(C)c(=O)[nH]c2=O)C[C@@H]1O	·	–	·	–	·	·	·	·	·
O=C(NCCc1ccccc1)c1ccc2c(=O)[nH]c3c(C(=O)NCC4CCCO4)sc(=S)n3c2c1 (stereo not drawn)	–	65	–	52	–	90	–	82	22
C=CCN1C(=O)CSc2ccc(C(=O)NCc3ccco3)cc21	–	–	–	–	–	·	·	·	·
C#C[C@]1(O)CCC2C3CCC4=Cc5oncc5CC4(C)C3CCC21C (stereo partly drawn)	–	62	–	76	–	60	43	54	36
SMILES	VLA-4 inh	TAAR1 ag	Rce1 inh	TAAR1 antag	Platelet DG rel	TAAR1 ag confirm	Ga16 nonsel ag	TAAR1 desens	Ga16 nonsel ant
N#CC1=C(N)SC(N)=C(C#N)C1c1ccc(C(F)(F)F)cc1	–	·	–	·	–	·	·	·	·
O=S1(=O)C[C@H](N2CC[C@@H](O)C2)[C@@H](COCc2ccccc2)N1	·	–	·	–	·	·	·	·	·
Cc1oc(=O)c(NC(=O)c2cccc(Cl)c2)cc1C(=O)c1ccccc1	–	55	–	–	–	–	–	–	31
O=C1c2cccc3c(O)ccc(c23)C(=O)N1Cc1ccco1	·	132.0	–	–	–	158.0	187.5	74.1	79.9
CN(C)CCCN(C(=O)CCc1ccccc1)c1nc2ccc(F)cc2s1	–	–	–	–	–	·	·	·	·
CC(C)CC1C(=O)N(Cc2cn(CCC3OCCO3)nn2)CCS(=O)(=O)N1Cc1ccc(-c2cccc(CO)c2)cc1 (stereo not drawn)	·	–	·	–	·	·	·	·	·
COc1cc(CNCCc2ccccc2)cc(Br)c1OCC(=O)Nc1ccccc1C	–	87.8	–	59.0	–	92.0	20.7	75.7	33.7
Cc1cccc(NC(=O)C(C)Sc2nc3nc(C)cc(C)n3n2)c1 (stereo not drawn)	–	–	·	–	·	·	·	·	·
Cc1[nH]c2ccccc2c1C(=O)CN1C(=O)NC(C)(c2ccc(Cl)cc2Cl)C1=O (stereo not drawn)	–	70	–	55	–	75	39	64	48
c1ccc2c(c1)CCN(c1nc3cc4c(cc3s1)OCO4)C2	–	85	–	61	–	89	–	82	–
Cc1cccc(OCC(=O)NNC(=O)c2cc3ccccc3oc2=O)c1	–	64	–	–	·	84	18	–	–
COc1ccc(S(N)(=O)=O)cc1C(=O)OCC(=O)N1c2ccccc2NC(=O)C1(C)C	–	–	·	–	·	·	·	·	·
C#CCN(C[C@@H]1[C@@H](OC(=O)NCc2ccccc2)[C@@H](OC(=O)NCc2ccccc2)CN(C(=O)OC(C)C)N1C(=O)OC(C)C)S(=O)(=O)c1ccc(C)cc1	·	–	·	–	·	·	·	·	·
Cc1ccc(C)c(NC(=O)N2CCc3ccccc3C2)c1	–	86	–	–	–	73	–	–	–
Cc1ccc(CNC(=O)COC(=O)c2cc3c(s2)CCC(C)C3)cc1 (stereo not drawn)	–	–	–	–	–	·	·	·	·
O=[N+]([O-])c1ccc(/C=C/C2=NN(c3ccccc3)C(c3ccco3)C2)cc1 (stereo not drawn)	–	80	·	75	·	128	198	90	95
COc1ccc2cc(C(c3nnnn3C3CCCC3)N3CCc4ccccc4C3)c(=O)[nH]c2c1 (stereo not drawn)	–	46	–	–	–	39	–	–	–
